How the values were obtained:
[1] = species on record: Homo sapiens; assay: Selectivity index, ratio of Ki for human recombinant CB1 receptor to Ki for human recombinant CB2 receptor
[2] = biological target: T1, Cannabinoid receptor 2 (Homo sapiens, UniProt P34972); assay: Agonist activity at human CB2 receptor expressed in CHO cells assessed as forskolin-stimulated [3H]cyclic-AMP accumulation by scintillation counting analysis; format: functional, cell-based
[3] = biological target: T1, Cannabinoid receptor 2; assay: Displacement of [3H]CP-55,940 from human recombinant CB2 receptor expressed in CHO cell membranes after 60 mins by scintillation counting analysis
[4] = biological target: T2, Cannabinoid receptor 2 (Rattus norvegicus, UniProt Q9QZN9); assay: Displacement of [3H]CP-55,940 from Sprague-Dawley rat spleen CB2 receptor by scintillation counting analysis
T2 sequence (Q9QZN9 whole entry): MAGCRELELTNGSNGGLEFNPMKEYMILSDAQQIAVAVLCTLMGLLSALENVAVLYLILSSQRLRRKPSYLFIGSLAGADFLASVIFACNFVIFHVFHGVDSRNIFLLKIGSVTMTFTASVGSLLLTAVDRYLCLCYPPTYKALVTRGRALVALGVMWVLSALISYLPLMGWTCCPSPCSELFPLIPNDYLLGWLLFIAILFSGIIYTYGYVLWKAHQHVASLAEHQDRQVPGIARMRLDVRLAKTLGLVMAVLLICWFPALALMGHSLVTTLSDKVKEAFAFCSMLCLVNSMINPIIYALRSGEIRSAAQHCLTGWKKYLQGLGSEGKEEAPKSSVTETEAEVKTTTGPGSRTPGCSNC
Procedure, shortened: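 Male Sprague-Dawley rat spleen membranes, prepared by spinning at 2000g and then 40000g, in 50 mM Tris-HCl with 1 mM EDTA, 3 mM MgCl2 and 0.5% fatty-acid-free BSA, pH 7.4. Filtered on GF/C.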

[5] = biological target: T1, Cannabinoid receptor 2; assay: Agonist activity at human CB2 receptor expressed in CHO cells assessed as forskolin-stimulated [3H]cyclic-AMP accumulation by scintillation counting analysis relative to WIN 55,212-2; format: functional, cell-based
Procedure, shortened: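 CHO cells stably expressing human CB2, 1 × 10^6 cells/assay, in buffered saline (10 mM MgCl2, 5 mM glucose, 5 mM HEPES, pH 7.4, 37 °C) with 0.5 mM Ro 20-1724. Preincubated 10 min at 37 °C, then tested with 1 μM forskolin. Stopped with cold 6% TCA and ether-extracted. cAMP read by [3H]cAMP competition binding to beef adrenal binding protein with charcoal separation.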

[6] = biological target: Cannabinoid receptor 1 (Rattus norvegicus, UniProt P20272); assay: Displacement of [3H]CP-55,940 from Sprague-Dawley rat brain CB1 receptor by scintillation counting analysis
Procedure, shortened: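 Male Sprague-Dawley rat brain membranes, prepared by spinning at 2000g and then 40000g, in 50 mM Tris-HCl with 1 mM EDTA, 3 mM MgCl2 and 0.5% fatty-acid-free BSA, pH 7.4. Incubated with 1.0 nM [3H]CP-55,940, 40 μg protein/100 μL and test compound at 1 nM–10 μM. Filtered on GF/C. Ki by Cheng–Prusoff, n = 4.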

[7] = biological target: Cannabinoid receptor 1 (Homo sapiens, UniProt P21554); assay: Displacement of [3H]CP-55,940 from human recombinant CB1 receptor expressed in CHO cell membranes after 90 mins by scintillation counting analysis
Sequence of Cannabinoid receptor 1 (Homo sapiens, UniProt P21554) (P21554 whole entry): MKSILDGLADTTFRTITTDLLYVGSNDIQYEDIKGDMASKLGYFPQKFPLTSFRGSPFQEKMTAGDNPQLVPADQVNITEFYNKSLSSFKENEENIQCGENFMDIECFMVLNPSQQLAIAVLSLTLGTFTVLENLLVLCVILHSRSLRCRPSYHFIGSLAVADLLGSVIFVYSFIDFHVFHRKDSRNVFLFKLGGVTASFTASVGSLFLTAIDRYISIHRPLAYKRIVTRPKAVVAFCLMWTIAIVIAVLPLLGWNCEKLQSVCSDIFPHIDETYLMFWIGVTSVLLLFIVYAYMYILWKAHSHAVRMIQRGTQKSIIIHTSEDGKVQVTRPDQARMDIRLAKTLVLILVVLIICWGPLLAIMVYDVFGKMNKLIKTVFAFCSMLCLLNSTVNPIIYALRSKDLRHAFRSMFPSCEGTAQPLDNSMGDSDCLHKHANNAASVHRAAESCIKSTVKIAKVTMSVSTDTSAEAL

T1 sequence (P34972 whole entry): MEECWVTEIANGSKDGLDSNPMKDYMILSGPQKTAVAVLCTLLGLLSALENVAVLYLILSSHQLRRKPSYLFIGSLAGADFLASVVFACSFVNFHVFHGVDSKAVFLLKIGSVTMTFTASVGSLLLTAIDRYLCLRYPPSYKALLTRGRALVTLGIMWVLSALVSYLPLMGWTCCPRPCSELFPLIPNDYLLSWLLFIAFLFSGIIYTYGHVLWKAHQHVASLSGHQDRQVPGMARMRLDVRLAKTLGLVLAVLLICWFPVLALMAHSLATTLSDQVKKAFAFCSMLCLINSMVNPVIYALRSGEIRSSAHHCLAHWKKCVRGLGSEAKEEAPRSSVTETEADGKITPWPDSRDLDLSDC
Sequence of Cannabinoid receptor 1 (Rattus norvegicus, UniProt P20272) (P20272 whole entry): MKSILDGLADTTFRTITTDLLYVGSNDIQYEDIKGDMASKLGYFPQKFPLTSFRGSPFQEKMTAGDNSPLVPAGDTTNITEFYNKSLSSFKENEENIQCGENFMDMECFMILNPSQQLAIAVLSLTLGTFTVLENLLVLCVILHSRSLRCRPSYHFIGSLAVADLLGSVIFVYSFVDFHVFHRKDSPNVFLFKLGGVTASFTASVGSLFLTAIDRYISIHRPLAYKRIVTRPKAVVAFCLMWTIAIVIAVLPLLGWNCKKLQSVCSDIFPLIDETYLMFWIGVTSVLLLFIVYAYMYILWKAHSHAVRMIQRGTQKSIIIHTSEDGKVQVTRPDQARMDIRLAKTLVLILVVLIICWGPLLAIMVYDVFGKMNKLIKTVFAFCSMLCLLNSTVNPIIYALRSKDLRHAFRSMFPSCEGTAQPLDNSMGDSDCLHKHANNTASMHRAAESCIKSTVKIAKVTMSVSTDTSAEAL

Row | Structure (SMILES) | Ratio Ki [1] | EC50 [2] [nM] | Ki [3] [nM] | Ki [4] [nM] | Emax [5] [%] | Ki [6] [nM] | Ki [7] [nM]
1 | CCCCCn1cc(C(=O)NC23CC4CC(CC(C4)C2)C3)c(=O)c2c(CC)nn(C)c21 | 12 | 162 | 37 | 97 | 51 | 2670 | 440
2 | CCCCCn1cc(C(=O)NC2CCCCCC2)c(=O)c2cnn(C)c21 | 44 | 404 | 103 | 130 | 56 | 5200 | 4550
3 | CCCCCn1cc(C(=O)NCC2CCCCC2)c(=O)c2c(C)nn(C)c21 | 3 | 1560 | 372 | 508 | 41 | 1040 | 1120
4 | CCCn1cc(C(=O)NC2CCCCC2)c(=O)c2c(C)nn(C)c21 | 1.8 |  | 412 | 593 |  | 832 | 758
5 | CCCCCn1cc(C(=O)NC2CCCCC2)c(=O)c2c(CC)nn(C)c21 | 2 | 2350 | 469 | 516 | 32 | 1120 | 957
6 | CCCCn1cc(C(=O)NC2CCCCC2)c(=O)c2c(C)nn(C)c21 | 9.1 | 1890 | 138 | 145 | 38 | 1530 | 1260
7 | CCCCCn1cc(C(=O)Nc2ccccc2)c(=O)c2c(C)nn(C)c21 | 1.7 | 2160 | 524 | 740 | 38 | 1020 | 865
8 | CCCCCn1cc(C(=O)NC2CCCCC2)c(=O)c2c(C)nn(C)c21 | 5.9 | 323 | 85 | 100 | 52 | 1420 | 500
9 | CCCCCn1cc(C(=O)NC23CC4CC(CC(C4)C2)C3)c(=O)c2c(C(C)(C)C)nn(C)c21 | 10 | 1760 | 363 | 417 | 43 | 3430 | 3750
10 | CCCCCn1cc(C(=O)N[C@H]2CC[C@H](C)CC2)c(=O)c2c(C)nn(C)c21 | 401 | 58 | 11.4 | 13.3 | 14 | 4800 | 4570
11 | CCCCCCn1cc(C(=O)NC2CCCCC2)c(=O)c2c(C)nn(C)c21 | 12 | 1200 | 325 | 480 | 27 | 3220 | 3870
12 | Cc1nn(C)c2c1c(=O)c(C(=O)NC1CCCCC1)cn2Cc1ccccc1 | 4.4 | 3820 | 956 | 1100 | 36 | 4560 | 4250
13 | CCCCCn1cc(C(=O)N[C@H]2CC[C@@H](C)CC2)c(=O)c2c(C)nn(C)c21 | 68 | 52 | 10.6 | 11.8 | 16 | 750 | 723
14 | CCCCCn1cc(C(=O)NC2CCCCCC2)c(=O)c2c(C)noc21 | 7.8 | 35 | 18.5 | 50 | 99 | 184 | 145
15 | CCCCCn1cc(C(=O)NC23CC4CC(CC(C4)C2)C3)c(=O)n2ncnc12 | 35.6 | 87 | 20 | 21 | 60 | 850 | 712
16 | CCCCCn1cc(C(=O)NC(C)CCC(C)C)c(=O)c2c(C)nn(C)c21 (stereo unspecified) | 8.5 | 827 | 212 | 262 | 46 | 2260 | 1800
17 | CCCCCn1cc(C(=O)NC23CC4CC(C)(CC(C)(C4)C2)C3)c(=O)c2c(C)nn(C)c21 | 107 | 45 | 9.83 | 16.7 | 71 | 3260 | 1050
18 | CCCCCn1cc(C(=O)NC2CCCCCC2)c(=O)c2c(C)nn(C)c21 | 23 | 51 | 11.2 | 35 | 65 | 1620 | 252
19 | CCCCCn1cc(C(=O)NC2CCCCC2)c(=O)c2c(C)csc21 | 7.2 | 107 | 12.3 | 14.8 | -64 | 98 | 86
20 | CCCCCn1cc(C(=O)NC23CC4CC(CC(C4)C2)C3)c(=O)c2cnn(C)c21 | 432 | 41 | 11.6 | 13.3 | 67 | 5340 | 4750
21 | CCCCCn1cc(C(=O)NC23CC4CC(CC(C4)C2)C3)c(=O)c2c(C)c(C)sc21 | 15.9 | 34 | 3.27 | 4.26 | -178 | 52 | 43
22 | CCCCCn1cc(C(=O)NC2CCCCCC2)c(=O)c2c(C)csc21 | 7.5 | 65 | 6.95 | 8.23 | -95 | 67 | 52
23 | CCCCCn1cc(C(=O)NC23CC4CC(CC(C4)C2)C3)c(=O)c2c(C)nn(C)c21 | 84 | 49 | 9.51 | 11.4 | 68 | 832 | 800
24 | CCCCCn1cc(C(=O)NC2CCCCC2)c(=O)c2cnn(C)c21 | 22 | 872 | 237 | 250 | 48 | 5650 | 5150
25 | CCCCCn1cc(C(=O)NC23CC4CC(CC(C4)C2)C3)c(=O)n2nc(-c3ccccc3)nc12 | 146 |  | 3.58 | 4.83 |  | 560 | 523
